Experimental findings from ChEMBL document CHEMBL1143837, “In vitro activities of various antimicrobials alone and in combination with tigecycline against carbapenem-intermediate or -resistant Acinetobacter baumannii” (2007) are described below.

In brackets after ≈: the same amount, converted by molar mass. Activity calls are given as the source filed them. The calls are words filed in the database; no cut-off is given here.

Assay [1] deals with Acinetobacter baumannii. Put plainly: Antimicrobial activity against carbapenem-intermediate or resistant Acinetobacter baumannii assessed as percent susceptible isolates. Type of assay: functional.
For assay [2], the system named is Acinetobacter baumannii. As to the kind of experiment: Antimicrobial activity against carbapenem-intermediate or resistant Acinetobacter baumannii isolates by agar dilution method. Type of assay: functional. In short, it runs like this: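 Clinical isolates with imipenem or meropenem MIC ≥8 mg/liter were tested by agar dilution on Mueller-Hinton agar supplemented with 25 mg/liter calcium and 12.5 mg/liter magnesium. Inoculum was ~10⁴ CFU per spot from a 0.5 McFarland BHI suspension. Plates were incubated at 35°C for 18–24 h. Growth beyond a single colony or a slight haze counted as growth.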
On the technique in general: In agar dilution the substance is mixed into plates at graded concentrations.

Assay [3] concerns Acinetobacter baumannii. As to the kind of experiment: Bactericidal activity against carbapenem-resistant Acinetobacter baumannii AA557 by time kill curve analysis. Type of assay: functional, organism-based. In short, it runs like this: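 Time-kill on AA557: mid-log (4 h) inoculum at ~5 × 10⁵ CFU/ml in 10 ml fresh CAMHB with tigecycline at 0.5×, 1×, 2× or 4× MIC, or at the calculated average free steady-state serum level, plus growth control. Sampled at 0, 2, 4, 8, 24 and 48 h and plated in duplicate on sheep-blood TSA (35°C, 18–24 h). Detection limit 40 CFU/ml. Experiments run in duplicate.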

Assay [4] deals with Acinetobacter baumannii. As to the kind of experiment: Antimicrobial activity against carbapenem-intermediate or resistant Acinetobacter baumannii isolates by broth microdilution method. The class given is functional. In short, it runs like this: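 Tigecycline MIC by broth microdilution in freshly prepared CAMHB (25 mg/liter calcium, 12.5 mg/liter magnesium). Approximately 5 × 10⁵ CFU/ml was added to serial drug dilutions and incubated in ambient air at 35°C for 18–24 h. Isolates had imipenem or meropenem MIC ≥8 mg/liter.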
In general terms: In broth dilution the organism is exposed to a series of concentrations in liquid medium.

Assay [5] deals with Acinetobacter baumannii. Put plainly: Bactericidal activity against carbapenem-resistant Acinetobacter baumannii AA557 assessed as reduction in colony count at 2 mg/liter after 24 hrs by time kill curve analysis. The class given is functional, organism-based.

For `NCC[C@H](O)C(=O)N[C@@H]1C[C@H](N)[C@@H](O[C@H]2O[C@H](CN)[C@@H](O)[C@H](O)[C@H]2O)[C@H](O)[C@H]1O[C@H]1O[C@H](CO)[C@@H](O)[C@H](N)[C@H]1O` [AMIKACIN], the Activity in the assay on Acinetobacter baumannii [1] stood at 38%. In the assay on Acinetobacter baumannii [2], the MIC50 (as a rule, the lowest concentration that inhibits either 50% of growth or 50% of the strains tested, depending on the study) is 32 µg/mL (≈ 54.6 µM); the MIC90 – broadly, an inhibitory concentration at the 90% level, which refers to growth in some studies and to a panel of isolates in others – is more than 32 µg/mL.

For the compound `O=C(O)c1cn(C2CC2)c2cc(N3CCNCC3)c(F)cc2c1=O` [CIPROFLOXACIN], in the assay with Acinetobacter baumannii [1], the Activity came out at 0%.

As to `C[C@H]1c2cccc(O)c2C(=O)C2=C(O)[C@]3(O)C(=O)C(C(N)=O)=C(O)[C@@H](N(C)C)[C@@H]3[C@@H](O)[C@@H]21.O` [DOXYCYCLINE], the Activity in the assay on Acinetobacter baumannii [1] came to 56%. In the assay on Acinetobacter baumannii [2], this compound returned an MIC50 of 2 µg/mL and an MIC90 of more than 32 µg/mL.

`C[C@@H](O)[C@H]1C(=O)N2C(C(=O)O)=C(SCCNC=N)C[C@H]12` [IMIPENEM ANHYDROUS]: the Activity in the assay on Acinetobacter baumannii [1] amounted to 20%. In addition, in the assay with Acinetobacter baumannii [2], the MIC50 is 4 µg/mL (≈ 13.4 µM) and the MIC90 was 64 µg/mL (≈ 214 µM).

On to `C[C@@H](O)[C@H]1C(=O)N2C(C(=O)O)=C(S[C@@H]3CN[C@H](C(=O)N(C)C)C3)[C@H](C)[C@H]12` [MEROPENEM], for which, in the assay on Acinetobacter baumannii [1], the Activity is recorded as 4%. Moreover, in the assay with Acinetobacter baumannii [2], the MIC50 amounted to 16 µg/mL (≈ 41.7 µM) and the MIC90 was more than 128 µg/mL.

For `CN(C)c1ccc(O)c2c1C[C@H]1C[C@H]3[C@H](N(C)C)C(O)=C(C(N)=O)C(=O)[C@@]3(O)C(O)=C1C2=O` [MINOCYCLINE], in the assay with Acinetobacter baumannii [1], the Activity stood at 83%. In the assay on Acinetobacter baumannii [2], this compound showed an MIC50 of 0.5 µg/mL (≈ 1.09 µM) and an MIC90 of 8 µg/mL (≈ 17.5 µM).

For `CO[C@H]1/C=C/O[C@@]2(C)Oc3c(C)c(O)c4c(O)c(c(/C=N/N5CCN(C)CC5)c(O)c4c3C2=O)NC(=O)/C(C)=C\C=C\[C@H](C)[C@H](O)[C@@H](C)[C@@H](O)[C@@H](C)[C@H](OC(C)=O)[C@@H]1C` [RIFAMPIN], the result in the assay on Acinetobacter baumannii [1] was inactive. Moreover, in the assay with Acinetobacter baumannii [2], the MIC50 was found to be 4 µg/mL (≈ 4.86 µM) and the MIC90 was 8 µg/mL (≈ 9.72 µM).

For the compound `CN(C)c1cc(NC(=O)CNC(C)(C)C)c(O)c2c1C[C@H]1C[C@H]3[C@H](N(C)C)C(O)=C(C(N)=O)C(=O)[C@@]3(O)C(O)=C1C2=O` [TIGECYCLINE], the Activity in the assay on Acinetobacter baumannii [1] was found to be 95%. Moreover, the outcome in the assay on Acinetobacter baumannii [3] was Active. Also, in the assay with Acinetobacter baumannii [4], the MIC50 amounted to 1 µg/mL (≈ 1.71 µM) and the MIC90 came to 2 µg/mL (≈ 3.41 µM).

Regarding POLYMYXIN B, the Activity in the assay with Acinetobacter baumannii [1] turned out to be 100%. Besides, the log10CFU/ml in the assay on Acinetobacter baumannii [5] was 1.6. In the assay with Acinetobacter baumannii [2], this compound displayed an MIC50 of 1 µg/mL and an MIC90 of 1 µg/mL.
